Measurements as given in ChEMBL document CHEMBL1671768, “In vitro activity of pyronaridine against multidrug-resistant Plasmodium falciparum and Plasmodium vivax” (Antimicrob Agents Chemother, 2010).

How the values were obtained:
Assay type in all cases: functional, organism-based
[1] = test system: Plasmodium vivax; experiment: Antimalarial activity against Plasmodium vivax at the ring stage infected in human erythrocytes assessed as growth inhibition by microscopic analysis using giemsa staining
Procedure, shortened: (§1)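 P. vivax field isolates from Papuan patients, leukocyte-depleted on CF11, were placed in McCoy's 5A + 20% AB+ serum at 2% hematocrit. Plates held 11 two-fold drug dilutions, incubated in a candle jar at 37.5°C until >40% of control rings were mature schizonts. Giemsa thick films were read for schizonts (≥5 chromatin dots/200 parasites) relative to control. IC50 used an inhibitory sigmoid Emax model, accepting fits with Emax/E0 within 15%.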

[2] = test system: Plasmodium vivax; experiment: Antimalarial activity against Plasmodium vivax trophozoites infected in human erythrocytes assessed as growth inhibition by microscopic analysis using giemsa staining; procedure, shortened: as §1
[3] = test system: Plasmodium vivax; experiment: Antimalarial activity against Plasmodium vivax infected in human erythrocytes assessed as growth inhibition by microscopic analysis using giemsa staining; procedure, shortened: as §1
[4] = test system: Plasmodium falciparum; experiment: Antimalarial activity against Plasmodium falciparum at the ring stage infected in human erythrocytes assessed as growth inhibition by microscopic analysis using giemsa staining
[5] = test system: Plasmodium falciparum; experiment: Antimalarial activity against Plasmodium falciparum trophozoites infected in human erythrocytes assessed as growth inhibition by microscopic analysis using giemsa staining
Procedure, shortened: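 Fresh field isolates from uncomplicated malaria patients in Papua, with leukocytes removed on CF11. Cells were kept at 2% hematocrit in RPMI 1640 + 10% AB+ human serum on predosed plates with 11 two-fold drug dilutions, in a candle jar at 37.5°C for 21–46 h. Harvest was when >40% of control rings reached schizont.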

[6] = test system: Plasmodium vivax; experiment: Antimalarial activity against Plasmodium vivax with >50% parasites at ring stage infected in human erythrocytes assessed as growth inhibition after 30 to 50 hrs by microscopic analysis using giemsa staining
Procedure, shortened: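 Post hoc subset of P. vivax isolates with >50% ring stage at enrollment and assay duration of 30–50 h. Culture was in McCoy's 5A + 20% AB+ serum, 2% hematocrit, 11 two-fold drug dilutions, candle jar, 37.5°C.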

[7] = test system: Plasmodium falciparum; experiment: Antimalarial activity against Plasmodium falciparum infected in human erythrocytes assessed as growth inhibition by microscopic analysis using giemsa staining

SMILES	IC50 [1]	IC50 [2]	IC50 [3]	IC50 [4]	IC50 [5]	IC50 [6]	IC50 [7]
CCN(CC)CCCC(C)Nc1ccnc2cc(Cl)ccc12 (stereo not given) [CHLOROQUINE]	49.2 nM	2430 nM	142 nM				
Clc1ccc2c(N3CCN(CCCN4CCN(c5ccnc6cc(Cl)ccc56)CC4)CC3)ccnc2c1 [PIPERAQUINE]	14 nM	21.7 nM	24.8 nM	11.8 nM	77.2 nM	19.6 nM	17.1 nM
CCN(CC)Cc1cc(Nc2ccnc3cc(Cl)ccc23)ccc1O		25.2 nM	14 nM	8.1 nM	12.6 nM	12 nM	5.7 nM
COc1ccc2nc3cc(Cl)ccc3c(Nc3cc(CN4CCCC4)c(O)c(CN4CCCC4)c3)c2n1 [PYRONARIDINE]	2.5 nM	4.7 nM	2.58 nM	1.6 nM	8 nM	2.4 nM	1.92 nM
C[C@H]1[C@H](OC(=O)CCC(=O)O)O[C@@H]2O[C@@]3(C)CC[C@H]4[C@H](C)CC[C@@H]1[C@@]24OO3 [ARTESUNATE]			1.03 nM			1.27 nM	0.68 nM
OC(c1cc(C(F)(F)F)nc2c(C(F)(F)F)cccc12)C1CCCCN1 (stereo not given) [MEFLOQUINE]	7.9 nM		12.1 nM		8.5 nM	8 nM	
